Test results published in PubChem BioAssay.
Calls of active or inactive are those of the source.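 Rule for the calls, unless noted: active = visually confirmed hit in the image check and inhibition above 20%; inconclusive = visually confirmed hit but inhibition not above 20%; inactive = no visual hit in the image check.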

How the values were obtained:
[1] = inhibitors of TNFa-induced NFkB p65 translocation, primary screen, imaging, HUVEC, MLSMR starter and 10KST1 sets (AID 438;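 active = inhibition above 20% together with a positive visual image hit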;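 note: compound added about 3h40 before a 20 min TNFalpha stimulation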;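 for inhibition: signal is the nuclear over cytoplasmic p65 intensity ratio per well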); settings: HUVEC TNFa-induced p65 nuclear translocation; cell count: measured here: nuclei count (cytotoxicity indicator), at 2.08 µM; inhibition: at 2 µM, stronger effect = higher value, 0% TNFa-plus-vehicle, 100% no-TNFa wells
[2] = reduction of polyQ htt aggregates in cells – imaging, exon1htt(103Q)mCFP cells, high-content imaging, primary screen (AID 483;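 active = visual image review flags a hit and inhibition of aggregation exceeds 20%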;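 note: compound exposure lasted 3 days before fixation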;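 for nuclei count: percent of the per-plate median nuclei count of sample wells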); settings: exon1htt(103Q)mCFP cell line, aggregate imaging, at 2 µM; inhibition of aggregation: stronger effect = higher value; nuclei count: measured here: cell count, toxicity
[3] = endothelial E-selectin expression blockers – imaging, HUVEC, immunofluorescence, MLSMR starter and 10KST1 sets, primary screen (AID 487); settings: HUVEC TNFalpha-induced E-selectin immunofluorescence imaging, at 2 µM; inhibition: stronger effect = higher value; nuclei count: measured here: cell number, toxicity;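 for inhibition: signal is fraction of cell area covered by stained E-selectin grains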;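 for nuclei count: 100% = median nuclei count of all wells on the same plate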
[4] = target: Voltage-gated potassium channel subunit beta-2 (Rattus norvegicus) (UniProt P62483); test: inhibitors of rat Kvbeta2 reductase activity – biochemical, NADPH fluorescence, primary screen (AID 622;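 active = fluorescence slope higher than the sample average by over 3 SD, cut at about -0.22 in these data, passing the limit was not always enough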;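 note: slope of raw intensity against log time taken from 70 to 1610 s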); settings: recombinant KvBeta, 4-cyanobenzaldehyde reduction, at 10 µM, stronger effect = higher value
[5] = target: Voltage-gated potassium channel subunit beta-2 (Rattus norvegicus) (UniProt P62483); test: enhancers of rat Kvbeta2 NADPH turnover – biochemical, NADPH fluorescence, primary screen (AID 623;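 active = NADPH fluorescence slope more negative than the mean of all samples by about 3 SD, 99.7% confidence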;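 note: fluorescence intensity change per second fitted from 20 to 320 s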); settings: Recombinant KvBeta, NADPH fluorescence decrease slope, 10 min; at 10 µM; stronger effect = lower value
[6] = target: Muscarinic acetylcholine receptor M4 (Homo sapiens) (UniProt P08173); test: M4-linked GIRK flux change, two-sided – cell-based, HEK293 M4/GIRK, thallium flux, BTC-AM, M4 allosteric agonist project, primary screen (AID 625;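 active = fluorescence slope after compound addition differing from the mean of all tested samples at 99.7% confidence, mostly higher but some lower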;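 note: thallium influx through GIRK channels coupled to M4 in HEK293 cells with BTC-AM dye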); settings: at 10 µM, actives lie on both sides
Outline: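 Material: M4/GIRK1/GIRK2 stable HEK293 cell line. Medium: pH 7.3 thallium assay buffer. Dosing: single compound concentration, 10 µM final. Schedule: 1 h dye loading, 2 min kinetic read. Measured by: kinetic fluorescence with BTC-AM dye. Read-out: post-addition slope, 15–24 s, of baseline-normalized fluorescence. Benchmarks: carbachol and DMSO controls.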

[7] = blockers of RIG-like receptor reporter activation – cell-based, Sendai virus stimulus, luciferase, 10K MLSCN set, TLR/RLR signaling modifier project, primary screen (AID 602276;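 active = inhibition at or above 50% at 10 µM; inactive = inhibition below 50%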;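 note: firefly luciferase from ISG56 promoter only with Renilla not read in this screen; 0% = Sendai virus plus DMSO and 100% = medium plus DMSO without virus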); settings: HEK293 RL24 IRF3 luciferase reporter, at 10 µM, stronger effect = higher value
[8] = TLR3 IRF3 reporter activation blockers – cell-based, poly I:C stimulus, luciferase, 10K MLSCN set, primary screen (AID 602277;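 active = inhibition of the reporter signal at or above 50%; inactive = inhibition below 50%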); settings: HEK293-TLR3 RL24 IRF3 luciferase reporter, at 10 µM, stronger effect = higher value

Chain of Muscarinic acetylcholine receptor M4 (Homo sapiens) (P08173 whole entry, looked up): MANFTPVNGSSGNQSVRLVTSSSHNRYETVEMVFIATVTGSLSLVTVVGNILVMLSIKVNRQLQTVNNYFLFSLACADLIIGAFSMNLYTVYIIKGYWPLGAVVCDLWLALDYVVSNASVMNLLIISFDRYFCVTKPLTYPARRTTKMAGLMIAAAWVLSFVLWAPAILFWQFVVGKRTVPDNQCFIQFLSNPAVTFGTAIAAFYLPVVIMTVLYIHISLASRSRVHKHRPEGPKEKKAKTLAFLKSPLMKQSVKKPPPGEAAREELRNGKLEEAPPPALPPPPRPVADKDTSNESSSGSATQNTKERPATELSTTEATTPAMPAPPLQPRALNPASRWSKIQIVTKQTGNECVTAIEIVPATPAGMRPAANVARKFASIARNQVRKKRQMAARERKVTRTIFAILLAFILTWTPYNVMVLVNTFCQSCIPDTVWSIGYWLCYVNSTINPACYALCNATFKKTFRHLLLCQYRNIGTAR
Chain of Voltage-gated potassium channel subunit beta-2 (Rattus norvegicus) (P62483 whole entry, looked up): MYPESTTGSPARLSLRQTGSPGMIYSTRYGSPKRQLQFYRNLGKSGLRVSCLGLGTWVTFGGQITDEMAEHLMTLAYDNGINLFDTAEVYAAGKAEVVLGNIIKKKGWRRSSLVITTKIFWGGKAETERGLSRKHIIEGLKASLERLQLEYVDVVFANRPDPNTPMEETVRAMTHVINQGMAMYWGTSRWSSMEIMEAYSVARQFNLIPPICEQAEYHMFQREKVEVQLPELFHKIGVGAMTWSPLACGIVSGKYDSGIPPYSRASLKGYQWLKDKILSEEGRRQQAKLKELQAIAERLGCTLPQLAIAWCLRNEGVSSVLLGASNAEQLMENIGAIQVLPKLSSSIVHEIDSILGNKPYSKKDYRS

Row | Structure (SMILES) | cell count [1] | inhibition [1] | inhibition of aggregation [2] | nuclei count [2] | inhibition [3] | nuclei count [3] | fluorescence slope [4] | NADPH fluorescence slope [5] | fluorescence slope [6] | inhibition [7] | inhibition [8]
1 | S=c1[nH]nc(COc2ccccc2)n1C1CCCCC1 | 552 | 8% (inactive) | 18.7% (inactive) | 91.7% | 48.2% (inactive) | 105% | -0.553 (inactive) | -3e-06 (inactive) | 0.0103 (inactive) | -4.8% (inactive) | 10.9% (inactive)
2 | CCOC(=O)CN1C2=NCCN2c2ccccc21 | 428 | 3.8% (inactive) | -1.1% (inactive) | 76.3% | -107% (inactive) | 125% | -0.605 (inactive) | -8.6e-06 (inactive) | 0.00469 (inactive) | 13.8% (inactive) | 18.8% (inactive)
3 | COc1nc(N2CCOCC2)nc(-n2cccc2)n1 | 534 | -4.1% (inactive) | 3% (inactive) | 99.6% | 52.3% (inactive) | 80.1% | -0.547 (inactive) | -7.1e-05 (inactive) | 0.00492 (inactive) | 2.29% (inactive) | 4.71% (inactive)
4 | CSc1n[nH]c(NCc2ccccc2)n1 | 278 | 0.2% (inactive) | 10.1% (inactive) | 70.6% | -70.1% (inactive) | 119% | -0.482 (inactive) | -1.9e-05 (inactive) | 0.00548 (inactive) | 6.09% (inactive) | -2.54% (inactive)
5 | Cc1ccccc1S(=O)(=O)Cc1ccc(C(=O)NCc2cccnc2)o1 | 596 | -2.3% (inactive) | 9% (inactive) | 105% | 9.8% (inactive) | 112% | -0.546 (inactive) | 4e-05 (inactive) | 0.00552 (inactive) | 16.7% (inactive) | 19.4% (inactive)
6 | CCC(=O)NC1(C(F)(F)F)C(=O)NC(C)=C1C#N (centres undefined) | 382 | 3.6% (inactive) | 11.2% (inactive) | 98.2% | -18.8% (inactive) | 105% | -0.445 (inactive) | 4.4e-05 (inactive) | 0.00561 (inactive) | 14.9% (inactive) | 25.3% (inactive)
7 | CCSc1nc(C)nc2c1oc1ccccc12 | 407 | 1.9% (inactive) | 2.4% (inactive) | 96.3% | -45.2% (inactive) | 106% | -0.423 (inactive) | -7.5e-05 (inactive) | 0.00861 (inactive) | -4.86% (inactive) | -3.79% (inactive)
8 | COc1ccc(OC)c(C2=NOC(C(=O)Nc3cccnc3)C2)c1 (centres undefined) | 738 | -14.3% (inactive) | -1.9% (inactive) | 100% | -31.9% (inactive) | 93% | -0.561 (inactive) | 5.2e-07 (inactive) | 0.00522 (inactive) | 4.03% (inactive) | 2.04% (inactive)
9 | Fc1ccccc1-c1nc(-c2ccccc2)no1 | 632 | 13.8% (inactive) | 3.3% (inactive) | 103% | -5.4% (inactive) | 97.2% | -0.554 (inactive) | -7.9e-05 (inactive) | 0.00608 (inactive) | -27.9% (inactive) | -60% (inactive)
10 | COc1cccc(-c2cc(C(F)(F)F)n3nc(N)nc3n2)c1 | 814 | -0.8% (inactive) | 18.9% (inactive) | 90.5% | 31.9% (inactive) | 98.9% | -0.449 (inactive) | -5e-05 (inactive) | 0.00414 (inactive) | 6.21% (inactive) | -0.814% (inactive)
11 | NC(=O)c1nsnc1-c1ccccc1O | 504 | -9.3% (inactive) | -3.4% (inactive) | 107% | 20.3% (inactive) | 100% | -0.531 (inactive) | 0.0001 (inactive) | 0.00622 (inactive) | -10.2% (inactive) | -7.73% (inactive)
12 | N#Cc1nc(-c2cccs2)oc1NCc1ccc(Cl)cc1 | 341 | -8.1% (inactive) | 19.1% (inactive) | 98.9% | 47.2% (inactive) | 106% | -0.526 (inactive) | -2e-05 (inactive) | 0.00571 (inactive) | 18.3% (inactive) | 10.5% (inactive)
13 | O=C(CCn1c(=O)oc2ccccc21)NCCN1CCc2ccccc2C1 | 375 | 7.2% (inactive) | 5.1% (inactive) | 93.1% | -315% (inactive) | 108% | -0.451 (inactive) | -2.5e-05 (inactive) | 0.00577 (inactive) | 15.7% (inactive) | 29.6% (inactive)
14 | Cc1nn(-c2ccccc2)c(Cl)c1C1C(C#N)=C(N)OC2=C1C(=O)CC(C)(C)C2 (centres undefined) | 378 | 5.6% (inactive) | -4.8% (inactive) | 100% | -110% (inactive) | 113% | -0.577 (inactive) | -3.7e-05 (inactive) | 0.00783 (inactive) | 6.31% (inactive) | 31.1% (inactive)
